# According to ChEMBL document CHEMBL4396883, “Discovery of CDK5 Inhibitors through Structure-Guided Approach” (ACS Med Chem Lett, 2019):
# Active and inactive are the calls of the source. The calls are words filed in the database; no cut-off is given here.
# Key:
# [1] = molecular target: Cyclin-dependent kinase 5/CDK5 activator 1 (Homo sapiens, UniProt Q00535); assay: Inhibition of recombinant full length N-terminal GST tagged human CDK5/p25 expressed in baculovirus infected sf9 cells using histone H1 as substrate measured after 60 mins in presence of ATP by ADP-Glo kinase assay; format: cell-based
# [2] = molecular target: Receptor-type tyrosine-protein kinase FLT3 (Homo sapiens, UniProt P36888, ITD); assay: Inhibition of human recombinant full length GST-fused/His-tagged FLT3 ITD mutant expressed in Sf9 cells using poly (Glu,Tyr) as substrate incubated for 80 mins in presence of ATP by ADP-Glo kinase assay
# [3] = molecular target: Cyclin-dependent kinase 5 (Homo sapiens) (UniProt Q00535); assay: Inhibition of CDK5 in human MV4-11 cells assessed as decrease in phosphorylated Akt protein level at 5 to 10 uM measured after 24 hrs incubation by Western blot analysis; format: cell-based
# Outline: (§1)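 Cells treated for 24 h; lysates immunoblotted for pAkt (S473), pRB (S780), cyclin D1, p27KIP1, and cleaved caspase 3 and 7 (MOLM-13); at least two independent repeats.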
# [4] = molecular target: Cyclin-dependent kinase 5 (Homo sapiens) (UniProt Q00535); assay: Inhibition of CDK5 in human MOLM13 cells assessed as increase in cleaved caspase 7 level at 5 to 10 uM measured after 24 hrs by western blot analysis; format: cell-based; outline: as §1
# [5] = system: MV4-11; assay: Cell cycle arrest in human MV4-11 cells assessed as accumulation at G1 phase at 2.5 to 10 uM measured after 24 hrs by propidium iodide staining based flow cytometry analysis; format: functional
# Outline: (§2)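 MV4-11 cells treated 24 h at 2.5 and 10 μM; cell-cycle phase distribution (sub-G1, G1, S, G2/M) by flow cytometry; at least two independent experiments, numerical data as mean value.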
# [6] = system: MV4-11; assay: Cell cycle arrest in human MV4-11 cells assessed as accumulation at sub G1 phase at 10 uM measured after 24 hrs by propidium iodide staining based flow cytometry relative to control; format: functional; outline: as §2
# [7] = system: MV4-11; assay: Cell cycle arrest in human MV4-11 cells assessed as accumulation at G2/M phase at 10 uM measured after 24 hrs by propidium iodide staining based flow cytometry relative to control; format: functional; outline: as §2
# [8] = system: MV4-11; assay: Cell cycle arrest in human MV4-11 cells assessed as accumulation at G1 phase at 10 uM measured after 24 hrs by propidium iodide staining based flow cytometry relative to control; format: functional; outline: as §2
# [9] = molecular target: Cyclin-dependent kinase 5 (Homo sapiens) (UniProt Q00535); assay: Inhibition of CDK5 in human MOLM13 cells assessed as increase in cleaved caspase 3 level at 5 to 10 uM measured after 24 hrs by western blot analysis; format: cell-based; outline: as §1
# [10] = system: MV4-11; assay: Cell cycle arrest in human MV4-11 cells assessed as accumulation at S phase at 10 uM measured after 24 hrs by propidium iodide staining based flow cytometry relative to control; format: functional; outline: as §2
# [11] = molecular target: Cyclin-dependent kinase 5 (Homo sapiens) (UniProt Q00535); assay: Inhibition of CDK5 in human MOLM13 cells assessed as decrease in phosphorylated RB protein level at 5 to 10 uM measured after 24 hrs incubation by Western blot analysis; format: cell-based; outline: as §1
# [12] = system: MOLM-13; assay: Induction of apoptosis in human MOLM13 cells assessed as viable cells at 10 uM measured after 24 hrs by Annexin V-FITC/PI staining based flow cytometry relative to control; format: functional; conditions: MOLM-13, 24 h, read-out: Activity
# [13] = system: MOLM-13; assay: Induction of apoptosis in human MOLM13 cells assessed as necrotic cells at 10 uM measured after 24 hrs by Annexin V-FITC/PI staining based flow cytometry relative to control; format: functional
# [14] = organism: Homo sapiens; assay: Selectivity ratio of Ki for recombinant full length N-terminal GST tagged human CDK2/CyclinA expressed in baculovirus infected sf9 cells using histone H1 as substrate to recombinant full length N-terminal GST tagged human CDK5/p25 expressed in baculovirus infected sf9 cells using histone H1 as substrate by ADP-Glo kinase assay
# Sequence of Cyclin-dependent kinase 5 (Homo sapiens) (Q00535 whole entry, looked up): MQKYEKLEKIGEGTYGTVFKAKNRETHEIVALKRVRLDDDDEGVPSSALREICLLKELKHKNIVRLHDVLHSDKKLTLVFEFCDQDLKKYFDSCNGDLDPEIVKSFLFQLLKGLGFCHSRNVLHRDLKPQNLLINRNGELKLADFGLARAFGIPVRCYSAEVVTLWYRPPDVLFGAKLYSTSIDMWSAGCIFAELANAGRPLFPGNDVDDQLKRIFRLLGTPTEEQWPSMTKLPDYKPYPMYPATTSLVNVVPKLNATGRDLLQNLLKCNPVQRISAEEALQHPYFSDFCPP
# Sequence of Cyclin-dependent kinase 5/CDK5 activator 1 (Q00535 whole entry, the tested form may be a part): as the sequence (Q00535 whole entry, looked up) above
# Sequence of Cyclin-dependent kinase 5/CDK5 activator 1 (Q15078 whole entry, further chain, the tested form may be a part): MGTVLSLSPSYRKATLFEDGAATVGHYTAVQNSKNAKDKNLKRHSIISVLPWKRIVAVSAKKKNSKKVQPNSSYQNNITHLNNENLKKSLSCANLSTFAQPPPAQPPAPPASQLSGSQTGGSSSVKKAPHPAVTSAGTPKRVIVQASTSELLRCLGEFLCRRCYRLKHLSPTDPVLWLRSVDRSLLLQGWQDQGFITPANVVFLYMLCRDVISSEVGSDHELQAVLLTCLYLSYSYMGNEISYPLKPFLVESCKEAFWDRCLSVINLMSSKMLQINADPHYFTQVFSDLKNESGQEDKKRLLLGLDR
# Sequence of Receptor-type tyrosine-protein kinase FLT3 (P36888 whole entry, looked up, stated change not applied, the tested form may be a part): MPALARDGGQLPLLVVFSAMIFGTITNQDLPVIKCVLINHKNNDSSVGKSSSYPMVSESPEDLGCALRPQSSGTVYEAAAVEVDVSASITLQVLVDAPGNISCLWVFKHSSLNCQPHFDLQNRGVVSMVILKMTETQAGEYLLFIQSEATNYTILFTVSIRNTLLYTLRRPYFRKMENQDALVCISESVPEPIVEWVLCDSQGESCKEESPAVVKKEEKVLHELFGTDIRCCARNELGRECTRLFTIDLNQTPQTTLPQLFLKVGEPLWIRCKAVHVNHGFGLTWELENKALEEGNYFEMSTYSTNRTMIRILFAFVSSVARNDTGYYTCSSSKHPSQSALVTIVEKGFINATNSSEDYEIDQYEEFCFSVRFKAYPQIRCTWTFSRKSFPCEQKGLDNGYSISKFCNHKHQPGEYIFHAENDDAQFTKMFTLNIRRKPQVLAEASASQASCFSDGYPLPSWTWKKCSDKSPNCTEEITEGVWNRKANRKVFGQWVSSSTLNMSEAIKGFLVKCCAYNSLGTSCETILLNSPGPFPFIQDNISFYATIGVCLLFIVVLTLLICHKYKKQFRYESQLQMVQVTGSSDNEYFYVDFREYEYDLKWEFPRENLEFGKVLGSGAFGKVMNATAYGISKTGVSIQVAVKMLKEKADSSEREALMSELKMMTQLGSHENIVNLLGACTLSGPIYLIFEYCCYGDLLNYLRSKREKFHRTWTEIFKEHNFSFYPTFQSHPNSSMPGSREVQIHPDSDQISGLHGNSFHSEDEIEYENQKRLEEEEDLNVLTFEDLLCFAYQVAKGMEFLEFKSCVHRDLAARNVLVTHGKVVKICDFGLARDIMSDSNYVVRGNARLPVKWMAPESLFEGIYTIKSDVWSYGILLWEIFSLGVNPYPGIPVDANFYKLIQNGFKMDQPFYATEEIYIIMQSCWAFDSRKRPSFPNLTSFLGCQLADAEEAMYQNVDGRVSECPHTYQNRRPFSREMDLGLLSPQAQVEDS
Ki [1] [nM],IC50 [2] [nM],inhibition [3],Activity [4],Activity [9],inhibition [11],SMILES,Activity [5],Activity [6] [%],Activity [7] [%],Activity [8] [%],Activity [10] [%],viability at 10 µM [12] [%],Activity [13] [%],Ratio Ki [14]
160,1480,Active,Active,Active,Active,NS(=O)(=O)c1cccc(Nc2ncc3c(n2)CCCC3)c1,Active,5.08,3.15,88.08,2.67,,,
800,> 10000,Active,Active,Active,Active,Cc1cccc(Nc2ncc3c(n2)CCCC3)c1,Active,,,,,61.8,0.17,4
